# Data from ChEMBL document CHEMBL1137789, “Synthesis, binding, and modeling studies of new cytisine derivatives, as ligands for neuronal nicotinic acetylcholine receptor subtypes” (J Med Chem, 2009).
# Key:
# Format in all cases: cell membranes
# [1] = target: T1, Neuronal acetylcholine receptor; alpha4/beta2 (Rattus norvegicus, UniProt P09483+P12390); assay: Displacement of [3H]cytisine from alpha4beta2 nicotinic acetylcholine receptor in rat brain cortex membrane homogenates
# [2] = target: T1, Neuronal acetylcholine receptor; alpha4/beta2; assay: Displacement of (+/-)-[3H]epibatidine from alpha4beta2 nicotinic acetylcholine receptor in rat brain cortex membrane homogenates
# Summary of the method: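 Compounds (10 pM-10 mM) preincubated 30 min rt, then overnight at 4 °C with 0.005-0.1 nM final [³H]-epibatidine. Nonspecific: 100 nM epibatidine. Filtration, β counting. Ki by LIGAND fit of three independent experiments.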
# [3] = target: Neuronal acetylcholine receptor subunit alpha-7 (Rattus norvegicus, UniProt Q05941); assay: Displacement of [125I]alpha-bungarotoxin from alpha7 nicotinic acetylcholine receptor in rat brain cortex membrane homogenates
# Summary of the method: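 Cortex membrane homogenates from 21-day-old rats in buffer A (Tris-HCl pH 7 with salts, PMSF). Compounds (10 pM-10 mM) preincubated 30 min at rt, then overnight at rt with 1 nM final [¹²⁵I]-α-bungarotoxin. Nonspecific: 1 μM unlabeled α-bungarotoxin. Filtration, γ counting. Ki fitted by LIGAND from three independent competition experiments; no inhibition up to 200 μM taken as Ki >100 μM.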
# Neuronal acetylcholine receptor subunit alpha-7, sequence (Q05941 whole entry): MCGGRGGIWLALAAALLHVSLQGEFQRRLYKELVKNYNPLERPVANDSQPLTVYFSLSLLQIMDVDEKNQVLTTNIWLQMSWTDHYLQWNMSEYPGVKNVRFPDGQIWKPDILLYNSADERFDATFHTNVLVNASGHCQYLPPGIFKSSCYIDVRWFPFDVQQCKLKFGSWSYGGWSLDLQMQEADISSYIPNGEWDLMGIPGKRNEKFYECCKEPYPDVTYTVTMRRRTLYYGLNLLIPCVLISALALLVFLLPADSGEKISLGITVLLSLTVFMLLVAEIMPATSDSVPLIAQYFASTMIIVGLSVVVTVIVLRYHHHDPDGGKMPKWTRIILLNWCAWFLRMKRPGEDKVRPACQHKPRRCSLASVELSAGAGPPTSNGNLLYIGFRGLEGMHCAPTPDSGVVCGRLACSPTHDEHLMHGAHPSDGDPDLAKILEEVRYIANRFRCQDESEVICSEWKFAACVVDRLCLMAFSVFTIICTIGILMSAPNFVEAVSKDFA
# T1 sequence (P09483 whole entry): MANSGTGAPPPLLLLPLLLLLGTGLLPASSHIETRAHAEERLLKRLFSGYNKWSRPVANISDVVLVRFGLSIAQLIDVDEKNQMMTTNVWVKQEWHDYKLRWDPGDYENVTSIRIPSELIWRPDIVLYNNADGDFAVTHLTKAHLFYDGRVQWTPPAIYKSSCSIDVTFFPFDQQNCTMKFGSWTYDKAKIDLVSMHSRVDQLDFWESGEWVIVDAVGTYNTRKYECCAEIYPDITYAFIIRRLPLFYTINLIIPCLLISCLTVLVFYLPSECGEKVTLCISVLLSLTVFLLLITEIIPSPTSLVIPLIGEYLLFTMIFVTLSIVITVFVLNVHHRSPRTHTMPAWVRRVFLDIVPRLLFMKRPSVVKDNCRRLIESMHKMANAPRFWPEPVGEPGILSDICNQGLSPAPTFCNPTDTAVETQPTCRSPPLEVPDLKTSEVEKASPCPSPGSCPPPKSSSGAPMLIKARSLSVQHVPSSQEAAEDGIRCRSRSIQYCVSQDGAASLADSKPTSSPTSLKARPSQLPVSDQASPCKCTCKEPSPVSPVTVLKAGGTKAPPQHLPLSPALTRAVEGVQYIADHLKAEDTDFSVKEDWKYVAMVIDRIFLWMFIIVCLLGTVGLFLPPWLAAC
# T1 sequence (P12390 whole entry): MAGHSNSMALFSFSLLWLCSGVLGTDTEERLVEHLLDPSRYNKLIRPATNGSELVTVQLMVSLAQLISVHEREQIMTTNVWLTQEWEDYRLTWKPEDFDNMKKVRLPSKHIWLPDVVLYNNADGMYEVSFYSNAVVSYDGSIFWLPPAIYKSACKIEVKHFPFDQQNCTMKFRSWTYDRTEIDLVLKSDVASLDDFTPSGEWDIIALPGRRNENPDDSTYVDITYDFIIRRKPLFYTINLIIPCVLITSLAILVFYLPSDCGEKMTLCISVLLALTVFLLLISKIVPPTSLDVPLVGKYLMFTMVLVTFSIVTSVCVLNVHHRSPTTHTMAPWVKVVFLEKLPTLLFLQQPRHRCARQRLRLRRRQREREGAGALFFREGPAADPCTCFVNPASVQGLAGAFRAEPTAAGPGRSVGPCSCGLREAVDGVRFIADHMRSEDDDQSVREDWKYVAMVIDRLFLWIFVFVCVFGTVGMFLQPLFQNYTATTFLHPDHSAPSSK
structure (smiles),measurement,setting,value
CC(=O)CCN1C[C@@H]2C[C@H](C1)c1cccc(=O)n1C2,Ki,[1],3.2 nM
same,Ki,[2],8.7 nM
same,Ki,[3],1240 nM
Cc1ccc(CCCN2C[C@@H]3C[C@H](C2)c2cccc(=O)n2C3)cc1,Ki,[2],7200 nM
same,Ki,[3],> 50000 nM
O=C(CCCN1C[C@@H]2C[C@H](C1)c1cccc(=O)n1C2)c1ccc(F)cc1,Ki,[1],670 nM
same,Ki,[2],965 nM
same,Ki,[3],> 50000 nM
NC(=O)CCN1C[C@@H]2C[C@H](C1)c1cccc(=O)n1C2,Ki,[2],35 nM
same,Ki,[3],3600 nM
CC(=O)CCCN1C[C@@H]2C[C@H](C1)c1cccc(=O)n1C2,Ki,[2],757 nM
same,Ki,[3],> 50000 nM
O=c1cccc2n1C[C@H]1C[C@@H]2CN(Cc2cccnc2)C1,Ki,[2],6600 nM
same,Ki,[3],> 100000 nM
O=c1cccc2n1C[C@H]1C[C@@H]2CN(CCc2ccccc2)C1,Ki,[1],78 nM
same,Ki,[2],28 nM
same,Ki,[3],25000 nM
O=c1cccc2n1C[C@H]1C[C@@H]2CN(CCc2ccccn2)C1,Ki,[2],941 nM
same,Ki,[3],> 100000 nM
O=c1cccc2n1C[C@H]1C[C@@H]2CN(CCCCc2ccc(F)cc2)C1,Ki,[2],13000 nM
same,Ki,[3],> 50000 nM
O=c1cccc2n1C[C@H]1C[C@@H]2CN(CCCc2cccnc2)C1,Ki,[2],744 nM
same,Ki,[3],> 100000 nM
O=c1cccc2n1C[C@H]1C[C@@H]2CN(CCCCc2ccccc2)C1,Ki,[1],2220 nM
same,Ki,[2],3900 nM
O=c1cccc2n1C[C@H]1C[C@@H]2CN(CCCc2ccccc2)C1,Ki,[1],42 nM
same,Ki,[2],63 nM
same,Ki,[3],13000 nM
O=C(CN1C[C@@H]2C[C@H](C1)c1cccc(=O)n1C2)c1ccccc1,Ki,[2],17 nM
same,Ki,[3],2250 nM
O=C(CCN1C[C@@H]2C[C@H](C1)c1cccc(=O)n1C2)c1ccccc1,Ki,[1],7.2 nM
same,Ki,[2],2.6 nM
same,Ki,[3],550 nM
O=C(CCN1C[C@@H]2C[C@H](C1)c1cccc(=O)n1C2)c1ccc(F)cc1,Ki,[1],13 nM
same,Ki,[2],5.3 nM
same,Ki,[3],433 nM
Cc1ccc(CCN2C[C@@H]3C[C@H](C2)c2cccc(=O)n2C3)cc1,Ki,[2],727 nM
same,Ki,[3],> 50000 nM
O=c1cccc2n1C[C@H]1C[C@@H]2CN(Cc2ccccc2)C1,Ki,[1],1000 nM
same,Ki,[2],850 nM
same,Ki,[3],> 50000 nM
NC(=O)CN1C[C@@H]2C[C@H](C1)c1cccc(=O)n1C2,Ki,[2],7300 nM
same,Ki,[3],> 50000 nM
CCCCCN1C[C@@H]2C[C@H](C1)c1cccc(=O)n1C2,Ki,[1],43.5 nM
same,Ki,[2],332 nM
same,Ki,[3],39700 nM
O=C(CCCN1C[C@@H]2C[C@H](C1)c1cccc(=O)n1C2)c1ccccc1,Ki,[2],816 nM
same,Ki,[3],> 50000 nM
O=c1cccc2n1C[C@H]1C[C@@H]2CN(Cc2ccncc2)C1,Ki,[2],675 nM
same,Ki,[3],> 100000 nM
O=c1cccc2n1C[C@H]1C[C@@H]2CN(Cc2ccc(F)cc2)C1,Ki,[1],183 nM
same,Ki,[2],330 nM
same,Ki,[3],78700 nM
O=c1cccc2n1C[C@H]1C[C@@H]2CN(CCc2ccc(F)cc2)C1,Ki,[2],1300 nM
same,Ki,[3],> 50000 nM
O=c1cccc2n1C[C@H]1C[C@@H]2CN(CCc2ccncc2)C1,Ki,[2],7.2 nM
same,Ki,[3],4200 nM
O=c1cccc2n1C[C@H]1C[C@@H]2CN(CCCc2ccc(F)cc2)C1,Ki,[1],611 nM
same,Ki,[2],5000 nM
same,Ki,[3],> 50000 nM
O=C(CN1C[C@@H]2C[C@H](C1)c1cccc(=O)n1C2)c1ccc(F)cc1,Ki,[1],172 nM
same,Ki,[2],409 nM
O=c1cccc2n1C[C@@H]1CNC[C@H]2C1 [CYTISINICLINE],Ki,[1],0.34 nM
same,Ki,[2],0.48 nM
same,Ki,[3],331 nM
